4 compounds from ChEMBL document CHEMBL3400073, “Design, synthesis and biological evaluation of new hybrid anticonvulsants derived from N-benzyl-2-(2,5-dioxopyrrolidin-1-yl)propanamide and 2-(2,5-dioxopyrrolidin-1-yl)butanamide derivatives” (Bioorg Med Chem, 2015) can be followed below.

Active and inactive are the calls of the source. The calls are words filed in the database; no cut-off is given here. Bounds are passed on as bounds.

The test system of data set [1] is Mus musculus. Description: Anticonvulsant activity in Albino Swiss CD1 mouse at 100 mg/kg, ip after 2 hrs by subcutaneous pentylenetetrazole test. It is filed as functional, organism-based. More on the design: dose 100 mg/kg. The essentials:
(§1)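 Male CD-1 mice, 16–26 g, in groups of 4, each mouse used once, were given 100 mg/kg ip (0.1 mL/10 g, methylcellulose vehicle). MES used 25 mA, 500 V, 50 Hz delivered by ear electrodes for 0.2 s, and absence of hindlimb tonic extension counted as protection. In scPTZ, mice without clonic convulsions over 30 min of observation counted as protected. Both tests were run 0.5 h or 2 h after dosing.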

Data set [2] concerns Mus musculus. The data set is described as follows: Anticonvulsant activity in Albino Swiss CD1 mouse at 100 mg/kg, ip after 0.5 hrs by subcutaneous pentylenetetrazole test. More on the design: dose 100 mg/kg. It is filed as functional, organism-based. The essentials: as §1
Data set [3] concerns Mus musculus. The data set is described as follows: Neurological toxicity in Albino Swiss CD1 mouse at 100 mg/kg, ip after 2 hrs by rotarod test. To be noted: in vivo. On the set-up: dose 100 mg/kg, route intraperitoneal. It is filed as organism-based. In a few lines:
(§2)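 Mice were trained on a 2 cm rod for 3 min, with unlimited trials, at least 24 h before testing. Each was then dosed ip at 100 mg/kg and tested at 10 rpm 0.5 h or 2 h later, in groups of 4. Failure to stay on the rod for at least 1 min indicated neurotoxicity.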

The subject of data set [4] is Mus musculus. The data set is described as follows: Anticonvulsant activity in intraperitoneally dosed Albino Swiss CD1 mouse after 2 hrs by maximal electroshock test. It is filed as functional. The essentials: (§3)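 Male CD-1 mice were dosed ip (0.1 mL/10 g, methylcellulose vehicle), at least four dose groups of 6 mice each. Protection in MES meant no hindlimb tonic extension after a 25 mA, 50 Hz, 0.2 s ear-electrode shock. Protection in scPTZ meant no clonus over 30 min.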
Background: Protection in the maximal electroshock model is a classic sign of anticonvulsant action.

The test system of data set [5] is Mus musculus. The data set is described as follows: Neurological toxicity in Albino Swiss CD1 mouse at 100 mg/kg, ip after 0.5 hrs by rotarod test. On the set-up: dose 100 mg/kg, route intraperitoneal. To be noted: in vivo. It is filed as organism-based. In a few lines: as §2
Data set [6] relates to Mus musculus. Description: Anticonvulsant activity in intraperitoneally dosed Albino Swiss CD1 mouse by maximal electroshock test. To be noted: Albino Swiss CD1, ip. It is filed as functional. The essentials:
as §3

In data set [7] the test system is Mus musculus. The data set is described as follows: Anticonvulsant activity in intraperitoneally dosed Albino Swiss CD1 mouse assessed as time to peak effect by maximal electroshock test. It is filed as functional.
Data set [8] concerns Mus musculus. The data set is described as follows: Anticonvulsant activity in Albino Swiss CD1 mouse at 100 mg/kg, ip after 0.5 hrs by maximal electroshock test. It is filed as functional, organism-based. More on the design: dose 100 mg/kg. The essentials:
as §1

Data set [9] concerns Mus musculus. The data set is described as follows: Anticonvulsant activity in intraperitoneally dosed Albino Swiss CD1 mouse assessed as time to peak effect after 2 hrs by subcutaneous pentylenetetrazole test. It is filed as functional.
The test system of data set [10] is Mus musculus. Description: Anticonvulsant activity in Albino Swiss CD1 mouse at 100 mg/kg, ip after 2 hrs by maximal electroshock test. It is filed as functional, organism-based. More on the design: dose 100 mg/kg. In a few lines:
as §1

Data set [11] has as its system Mus musculus. The data set is described as follows: Anticonvulsant activity in intraperitoneally dosed Albino Swiss CD1 mouse after 0.5 hrs by subcutaneous pentylenetetrazole test. It is filed as functional. The essentials:
as §3

Data set [12] deals with Mus musculus. Description: Potency index, ratio of ED50 for […] acid to ED50 for compound in intraperitoneally dosed Albino Swiss CD1 mouse by subcutaneous pentylenetetrazole test. It is filed as functional.
For data set [13], the system named is Mus musculus. Description: Ratio of protective index for […] acid to protective index for compound in intraperitoneally dosed Albino Swiss CD1 mouse.
Data set [14] concerns Mus musculus. Description: Anticonvulsant activity in intraperitoneally dosed Albino Swiss CD1 mouse by subcutaneous pentylenetetrazole test. It is filed as functional. In a few lines:
as §3

Data set [15] concerns Mus musculus. Description: Protective index, ratio of neurotoxic TD50 in Albino Swiss CD1 mouse by rotarod test to anticonvulsant ED50 in Albino Swiss CD1 mouse by subcutaneous pentylenetetrazole test. In a few lines: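 The protective index is the rotarod TD50 divided by the MES or scPTZ ED50. Each value came from ip dosing in male CD-1 mice with probit analysis, and the reference drugs were tested under the same conditions.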
A general note: Falling from the rotarod earlier than controls is read as motor impairment.

A short description of data set [16]: Neurological toxicity in intraperitoneally dosed Albino Swiss CD1 mouse by rotarod test. It is filed as organism-based. To be noted: in vivo, ip. The essentials:
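Mice trained on the rotarod were given various ip doses, four groups in all, and tested at 10 rpm. Failure to stay on the rod for at least 1 min indicated neurotoxicity.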

In data set [17] the test system is HEK293. The data set is described as follows: Antiproliferative activity against HEK293 cells at 0.01 to 250 uM after 48 hrs by formazan based EZ4U assay. It is filed as cell-based. The note with it: human, hek293, 48 h. In a few lines:
(§4)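 HEK-293 cells (1.5 × 10^4/well) and IMR-32 cells (2 × 10^4/well) were grown in DMEM with 10% FBS for 24 h to 60% confluence. Compound was diluted from a 25 mM DMSO stock to 0.01–250 µM final, with DMSO at or below 1%, and incubated 48 h at 37 °C in 5% CO2. EZ4U reagent was added for 5 h, then absorbance was read at 492 nm.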

Data set [18] in a line: Cytotoxic activity against human IMR32 cells at 0.01 to 250 uM after 48 hrs by formazan based EZ4U assay. It is filed as cell-based. To be noted: imr-32, 48 h. The essentials: as §4
Data set [19] concerns Mus musculus. The data set is described as follows: Anticonvulsant activity in intraperitoneally dosed Albino Swiss CD1 mouse after 0.5 hrs by maximal electroshock test. It is filed as functional. In a few lines: as §3
In data set [20] the test system is Liver microsome. The data set is described as follows: Drug metabolism in human liver microsomes assessed as metabolite formation treated with 50 uM 2-(2,5-Dioxopyrrolidin-1-yl)-N-(2-fluorobenzyl)propanamide pre-incubated at 37 degC for 5 mins before addition of NADPH regeneration system measured after 120 mins by UPLC-MS/MS method. The note with it: 2 h. It is filed as ADME. In a few lines:
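Pooled human liver microsomes from adult males and females were used at 1 mg/ml in 0.1 M Tris-HCl, pH 7.4. After the 5 min preincubation, the NADPH regeneration system was added and the reaction ran for 120 min. It was quenched with cold methanol and centrifuged, and the supernatant was analysed by UPLC-MS/MS with ESI on a tandem quadrupole.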
In general terms: Microsomes from liver hold many membrane-bound enzymes, among them those of drug oxidation.

In the case of `CC1CC(=O)N(C(C)C(=O)NCc2ccc(C(F)(F)F)cc2)C1=O` (racemic), the result in data set [1], in data set [2] and in data set [8] was inactive. The Activity entry in data set [3] and in data set [5] was “Non-toxic” in each case. This compound also registered an MED50 in data set [4] of 100 mg/kg. Further, the ED50 in data set [6] was > 150 mg/kg. The Time in [7] and in data set [9] was 2 h throughout.

For `CCC(C(=O)NCc1cccc(F)c1)N1C(=O)CCC1=O` (racemic), the result in [1], in data set [10] and in data set [8] was inactive. The Activity result in data set [3] and in [5] was “Non-toxic” in each case. In addition, the MED50 in data set [11] is 100 mg/kg. Further, the “Ratio ED50” value in data set [12] is given as 2.96. Also, the Ratio in [13] was found to be 3.05. The ED50 in [14] came to 47.4 mg/kg. Also, the Time in data set [7] and in [9] was 0.5 h in each case. The “Ratio TD50/ED50” value in [15] is given as 6.89. Also, the TD50 in data set [16] stood at 327 mg/kg.

In the case of `CC(C(=O)NCc1ccccc1F)N1C(=O)CCC1=O` (racemic), the outcome in [1] and in data set [10] was inactive. Further, the Activity result in data set [3], in data set [17], in data set [5] and in data set [18] was “Non-toxic” each time. Also, the MED50 in data set [11] and in data set [19] was 100 mg/kg each time. The Time in [7] and in [9] was 0.5 h throughout.

As for `O=C(NCc1ccccc1F)C(CO)N1C(=O)CCC1=O` (stereo not drawn), the Drug metabolism entry in [20] is listed as “metabolite_detected”.

As usually defined, the ED50 is the midpoint of the dose-response relation. Low values mean greater potency, high ones weaker potency. A word on the TD50: it is the 50% point of the dose-response relation for the toxic effect studied. The low end stands for harm at a small dose, the high end for harm only at a large dose.
